From article PMC3024510 (Cancer Immunology, Immunotherapy : CII, 2010)

Experiments:
HLA-A2 = test: HLA stabilization assay for peptide binding to HLA class I molecules; parameters: species or system human; conditions: mean value from two experiments; normalized to HIV (40 μM peptide)
T2 cells = assay type: cell-based, human; conditions: 4 h 51Cr release; singlets
In short: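 Effector: a clone from RCC-patient PBLs given repeated peptide-loaded autologous DC and PBL stimulations, limiting-dilution cloned, and kept on 120 U/ml IL-2. […] Supernatant 51Cr was gamma-counted.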

cancer cells = test: cold target inhibition assay; assay type: cell-based; conditions: unlabeled peptide-loaded T2 cells, inhibitor:target ratio 20:1; singlets
In short: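 51Cr-labeled (1 h) cancer cell line targets, including an HLA-A2− breast cancer line, were co-cultured 4 h with the peptide-specific CTL clone. The clone came from RCC-patient PBLs and was maintained on 120 U/ml IL-2. Unlabeled peptide-loaded T2 cells were added at 20-fold excess over targets. Supernatant 51Cr was gamma-counted.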

[1] = system: PBLs from cancer patients; test: IFN-γ ELISPOT assay, cancer patients; assay type: cell-based, human; conditions: all cancer patients tested (BC, MM, RCC)
In short: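 Cells were monocyte-depleted, cryopreserved leukapheresis PBLs from end-stage breast cancer, MM and RCC patients. They were stimulated once with 20 µM peptide, given 40 U/ml IL-2 next day, and tested after 7–8 days. The overnight IFN-γ ELISPOT used 3 × 10^5 cells/well in duplicate ± 5 µM peptide, with 10^4 T2 cells per well. Responders: background-subtracted mean spots ±½ SD >25 per 10^5 cells.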

Question: ILIDWLVQV [CB204] was tested. Which “HLA-A2 stabilization relative to HIV” value (HLA-A2) did it give?
Answer: The value was “stabilizes HLA-A2 to a higher degree than HIV”.

Question: What about the “lysis of peptide-loaded T2 cells by CB204-specific CTL clone” value (T2 cells) of the same sequence?
Answer: Its value is “able to lyse T2 cells loaded with CB204”.

Question: And the “inhibition of cancer cell lysis by cold T2 target cells presenting the peptide” value (cancer cells)?
Answer: The value was “inhibited lysis of cancer cells”.

Question: What about the “cancer patients with spontaneous T-cell responses” value [1] of the same sequence?
Answer: Its value is 73%.

Question: How did the “lysis of peptide-loaded T2 cells by CB204-specific CTL clone” value (T2 cells) turn out when “ILKEPVHGV [HIV-1 pol476–484, reference compound]” was run?
Answer: The value was “not T2 cells loaded with an irrelevant HIV peptide”.
